From ChEMBL document CHEMBL1130413, “Novel 3'-C/N-substituted 2',3'-beta-D-dideoxynucleosides as potential chemotherapeutic agents. 1. Thymidine derivatives: synthesis, structure, and broad spectrum antiviral properties” (J Med Chem, 1997)
In brackets after ≈: the same amount, converted by molar mass.

Key:
L1210 = experiment: EC50 is the cytotoxic concentration of compound required to reduce L1210 (murine leukemia cells) cell viability by 50%.; format: functional, cell-based; settings: Mus musculus
Outline: (§1)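 Murine L1210 or FM3A-derived cells seeded at 5 × 10^5 cells/mL with varying compound concentrations. Incubated 2 days at 37 °C in humidified CO2. Viable cells counted with a Coulter counter. Value is the concentration reducing viable cell number by 50%.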

E6SM [1] = experiment: 50% Minimum inhibitory concentration which is required to reduce cytopathogenicity induced by (G) strain of HSV-2 virus on human E6SM cells.; format: functional
Outline: (§2)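 Confluent cell monolayers infected with 100 CCID50 virus and left 1 h for adsorption. Residual virus then removed and compound added at serial dilutions (400, 200, 100 ... µg/mL). Value is the concentration giving 50% reduction of CPE.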

CCRF-CEM [2] = experiment: 50% effective concentration of compound which is required to protect human CEM cells against HIV-2 induced giant cell formation.; format: functional, cell-based
Outline: (§3)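 CEM cells at 250000–300000 cells/mL infected with HIV-1 (IIIB) or HIV-2 (ROD) at 100 CCID50/mL. Infected cells mixed with serial compound dilutions and incubated 4 days at 37 °C. Syncytium (giant cell) formation then scored. Values averaged over two independent experiments.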

CCRF-CEM [3] = experiment: Cytotoxic concentration which is required to reduce human CEM cell viability by 50%.; format: functional
Outline: (§4)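 Human CEM or Molt-4 cells seeded at 7.5 × 10^5 cells/mL with varying compound concentrations. Incubated 3 days at 37 °C in humidified CO2. Viable cells counted with a Coulter counter. Value is the concentration reducing viable cell number by 50%.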

[4] = Selectivity index of HIV-1 and HIV-2 with respect to MT-4 cells; format: functional, MT4
Outline: (§5)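 Selectivity index calculated as average CC50 divided by average EC50. Each average comes from two independent experiments, using HIV-1 (IIIB) and HIV-2 (ROD) in CEM or MT-4 cells.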

MT4 [5] = experiment: 50% effective concentration of compound which is required to protect human MT-4 cells against cytopathogenicity of HIV-2.; format: functional, cell-based
[6] = Selectivity index of HIV-1 and HIV-2 with respect to CEM cells; format: functional, CCRF-CEM; outline: as §5
E6SM [7] = experiment: 50% Minimum inhibitory concentration which is required to reduce cytopathogenicity induced by (KOS) strain of HSV-1 virus on human E6SM cells.; format: functional; outline: as §2
CEM-TK(-) [8] = experiment: 50% effective concentration of compound which is required to protect Thymidine kinase deficient human CEM (CEM/TK-) cells against HIV-2.; format: functional, cell-based
FM3A [9] = experiment: EC50 is the cytotoxic concentration of compound required to reduce FM3A/TK- HSV-1TK+ cell viability by 50%.; format: functional, cell-based; settings: Mus musculus; outline: as §1
E6SM [10] = experiment: 50% Minimum inhibitory concentration which is required to reduce cytopathogenicity induced by (F) strain of HSV-1 virus on human E6SM cells.; format: functional; outline: as §2
E6SM [11] = experiment: 50% Minimum inhibitory concentration which is required to reduce cytopathogenicity induced by (Lyons) strain of HSV-2 virus on human E6SM cells.; format: functional; outline: as §2
MT4 [12] = experiment: 50% effective concentration of compound which is required to protect human MT-4 cells against cytopathogenicity of HIV-1.; format: functional, cell-based
FM3A [13] = experiment: EC50 is the cytotoxic concentration of compound required to reduce FM3A (murine mammary carcinoma cells) cell viability by 50%.; format: functional, cell-based; settings: Mus musculus; outline: as §1
MT4 [14] = experiment: Cytotoxic concentration which is required to reduce human MT-4 cell viability by 50%.; format: functional
MOLT-4 = experiment: EC50 is the cytotoxic concentration of compound required to reduce Molt4/C8 (human T-lymphocyte) cell viability by 50%.; format: functional, cell-based; outline: as §4
E6SM [15] = experiment: 50% Minimum inhibitory concentration which is required to reduce cytopathogenicity induced by TK-(B2006) strain of HSV-1 virus on human E6SM cells.; format: functional; outline: as §2
CCRF-CEM [16] = experiment: 50% effective concentration of compound which is required to protect human CEM cells against HIV-1 induced giant cell formation.; format: functional, cell-based; outline: as §3
E6SM [17] = experiment: 50% Minimum inhibitory concentration which is required to reduce cytopathogenicity induced by (196) strain of HSV-2 virus on human E6SM cells.; format: functional; outline: as §2
FM3A [18] = experiment: EC50 is the cytotoxic concentration of compound required to reduce FM3A/TK- (Thymidine kinase deficient murine mammary carcinoma cells) cell viability by 50%.; format: functional, cell-based; settings: Mus musculus; outline: as §1
[19] = Minimum cytotoxic concentration which causes microscopically detectable alteration of normal cell morphology after 2 days of incubation.; format: functional; settings: 48 h
Outline: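 Uninfected E6SM cells exposed to compound for 2 days. Minimum concentration giving a microscopically detectable change in normal cell morphology recorded.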

E6SM [20] = experiment: 50% Minimum inhibitory concentration which is required to reduce cytopathogenicity induced by (Mc Intyre) strain of HSV-1 virus on human E6SM cells.; format: functional; outline: as §2
CEM-TK(-) [21] = experiment: Cytotoxic concentration which is required to reduce CEM/TK- cell viability by 50%.; format: functional; settings: Homo sapiens
HEL [22] = experiment: 50% Minimum inhibitory concentration which is required to reduce cytopathogenicity induced by (Mc Intyre) strain of HSV-1 virus on human embryonic HEL cells.; format: functional; outline: as §2
HEL [23] = experiment: 50% Minimum inhibitory concentration which is required to reduce cytopathogenicity induced by TK-(B2006) strain of HSV-1 virus on human embryonic HEL cells.; format: functional; outline: as §2
HEL [24] = experiment: 50% Minimum inhibitory concentration which is required to reduce cytopathogenicity induced by (KOS) strain of HSV-1 virus on human embryonic HEL cells.; format: functional; outline: as §2
HEL [25] = experiment: 50% Minimum inhibitory concentration which is required to reduce cytopathogenicity induced by (Lyons) strain of HSV-2 virus on human embryonic HEL cells.; format: functional; outline: as §2
HEL [26] = experiment: 50% Minimum inhibitory concentration which is required to reduce cytopathogenicity induced by (G) strain of HSV-2 virus on human embryonic HEL cells.; format: functional; outline: as §2
HeLa = experiment: 50% Minimum inhibitory concentration which is required to reduce cytopathogenicity induced by Vesicular Stomatitis virus (VSV) in Hela cells.; format: functional; settings: Homo sapiens; outline: as §2
HEL [27] = experiment: 50% Minimum inhibitory concentration which is required to reduce cytopathogenicity induced by (OKA) strain of Varicella Zoster virus on human embryonic HEL cells.; format: functional
HepG2 = experiment: 50% Effective concentration of compound required for inhibiting intracellular viral replicative intermediate DNA in HBV-transfected 2.2.15 cell line.; format: functional, cell-based; settings: Homo sapiens
Outline: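 2.2.15 cells (HBV-transfected, Hep-G2-derived) in DMEM with 4% FBS and 0.5 mM glutamine; drug exposure 9 days, medium changed every 3 days. Total intracellular DNA extracted and Southern-blotted with a 32P-labelled full-length HBV probe. Replicative intermediate DNA in treated cells compared with untreated 2.2.15 cells; Hep-G2 as negative control.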

SMILES | EC50 (L1210) | MIC (E6SM [1]) | EC50 (CCRF-CEM [2]) | CC50 (CCRF-CEM [3]) | Selectivity index [4] | EC50 (MT4 [5]) | Selectivity index [6] | MIC (E6SM [7]) | EC50 (CEM-TK(-) [8]) | EC50 (FM3A [9]) | MIC (E6SM [10]) | MIC (E6SM [11]) | EC50 (MT4 [12]) | EC50 (FM3A [13]) | CC50 (MT4 [14]) | EC50 (MOLT-4) | MIC (E6SM [15]) | MIC (E6SM [17]) | MCC [19] | MIC (E6SM [20]) | further results
Cc1cn(C2C/C(=[N+](/[O-])O)C(CO)O2)c(=O)[nH]c1=O (stereo not given) | 25 µg/mL (≈ 92.2 µM) | > 200 µg/mL | 10 µg/mL (≈ 36.9 µM) | 247 µg/mL (≈ 911 µM) | 102 | 1.2 µg/mL (≈ 4.42 µM) | 25 | 35 µg/mL (≈ 129 µM) | > 100 µg/mL | > 200 µg/mL | 9 µg/mL (≈ 33.2 µM) | > 200 µg/mL | 0.86 µg/mL (≈ 3.17 µM) | > 200 µg/mL | 91 µg/mL (≈ 336 µM) | 17 µg/mL (≈ 62.7 µM) | > 200 µg/mL | > 200 µg/mL | > 200 µg/mL | 35 µg/mL (≈ 129 µM) | EC50 (CCRF-CEM [16]): 13 µg/mL (≈ 47.9 µM); EC50 (FM3A [18]): > 200 µg/mL; CC50 (CEM-TK(-) [21]): > 200 µg/mL
Nc1nc2c(ncn2COC(CO)CO)c(=O)[nH]1 [GANCICLOVIR] | – | 0.002 µg/mL (≈ 0.00784 µM) | – | – | – | – | – | 0.001 µg/mL (≈ 0.00392 µM) | – | – | 0.002 µg/mL (≈ 0.00784 µM) | 0.002 µg/mL (≈ 0.00784 µM) | – | – | – | – | 5 µg/mL (≈ 19.6 µM) | 0.006 µg/mL (≈ 0.0235 µM) | > 100 µg/mL | 0.003 µg/mL (≈ 0.0118 µM) | –
CO/N=C1/C[C@H](n2cc(C)c(=O)[nH]c2=O)O[C@@H]1CO.CO/N=C1\C[C@H](n2cc(C)c(=O)[nH]c2=O)O[C@@H]1CO | 112 µg/mL | > 200 µg/mL | 27 µg/mL | > 200 µg/mL | 64 | 4.6 µg/mL | 8 | > 200 µg/mL | > 100 µg/mL | > 200 µg/mL | > 200 µg/mL | > 200 µg/mL | 3.3 µg/mL | > 200 µg/mL | 182 µg/mL | > 200 µg/mL | > 200 µg/mL | > 200 µg/mL | > 200 µg/mL | > 200 µg/mL | MIC (HEL [22]): > 50 µg/mL; MIC (HEL [23]): > 50 µg/mL; MIC (HEL [24]): 50 µg/mL; MIC (HEL [25]): 35 µg/mL; EC50 (CCRF-CEM [16]): 26 µg/mL; EC50 (FM3A [18]): > 200 µg/mL; MIC (HEL [26]): > 50 µg/mL; CC50 (CEM-TK(-) [21]): > 200 µg/mL
Cc1cn(C2C/C(=N\O)C(CO)O2)c(=O)[nH]c1=O (stereo not given) | 1.1 µg/mL (≈ 4.31 µM) | 0.7 µg/mL (≈ 2.74 µM) | 0.35 µg/mL (≈ 1.37 µM) | 9.9 µg/mL (≈ 38.8 µM) | 88 | 0.03 µg/mL (≈ 0.118 µM) | 28 | 0.4 µg/mL (≈ 1.57 µM) | 20 µg/mL (≈ 78.4 µM) | > 200 µg/mL | 0.5 µg/mL (≈ 1.96 µM) | 1.4 µg/mL (≈ 5.49 µM) | 0.025 µg/mL (≈ 0.098 µM) | > 200 µg/mL | 1.6 µg/mL (≈ 6.27 µM) | 1.2 µg/mL (≈ 4.7 µM) | > 200 µg/mL | 11 µg/mL (≈ 43.1 µM) | > 400 µg/mL | 1.3 µg/mL (≈ 5.09 µM) | MIC (HeLa): 135 µg/mL (≈ 529 µM); MIC (HEL [27]): 20 µg/mL (≈ 78.4 µM); MIC (HEL [22]): 0.85 µg/mL (≈ 3.33 µM); MIC (HEL [23]): > 50 µg/mL; MIC (HEL [24]): 1.4 µg/mL (≈ 5.49 µM); MIC (HEL [25]): 0.31 µg/mL (≈ 1.21 µM); EC50 (CCRF-CEM [16]): 0.4 µg/mL (≈ 1.57 µM); EC50 (HepG2): 0.25 µg/mL (≈ 0.98 µM); EC50 (FM3A [18]): > 200 µg/mL; MIC (HEL [26]): 0.5 µg/mL (≈ 1.96 µM); CC50 (CEM-TK(-) [21]): > 100 µg/mL
